ChEMBL document CHEMBL3352534, “A prodrug strategy for the oral delivery of a poorly soluble HCV NS5B thumb pocket 1 polymerase inhibitor using self-emulsifying drug delivery systems (SEDDS)” (Bioorg Med Chem Lett, 2015)
In brackets after ≈: the same amount, converted by molar mass.

Tests used:
Liver microsome [1] = assay: Prodrug conversion in rat liver microsomes assessed as half life
Liver microsome [2] = assay: Prodrug conversion in human liver microsomes assessed as half life
Plasma [3] = assay: Prodrug conversion in human plasma assessed as half life
Plasma [4] = assay: Prodrug conversion in rat plasma assessed as half life; type: ADME, cell-free
Outline: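 Rat plasma (from centrifuged whole blood) was incubated with 2 µM compound at 37 °C. Samples were quenched 1:3 with acetonitrile/methanol 1:1, centrifuged and analysed by HPLC-PDA. Half-life was taken as 0.693/first-order rate of loss of the starting compound.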

[5] = Prodrug conversion in simulated gastric fluid assessed as half life; type: ADME; details: simulated gi fluid
Outline: (§1)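 Incubations used 2 µM compound at 37 °C in either SGF (0.2% NaCl/HCl, pH 1.2, pepsin 3.2 mg/mL) or SIF (KH2PO4/NaOH, pH 7.5, pancreatin 10 mg/mL). Samples were quenched 1:2 with acetonitrile/methanol 1:1 and analysed by HPLC. t1/2 = 0.693/first-order disappearance rate.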

Intestine = assay: Prodrug conversion in rat intestinal microsomes assessed as half life
[6] = Prodrug conversion in simulated intestinal fluid assessed as half life; type: ADME; details: simulated gi fluid; outline: as §1
[7] = Prodrug conversion in human intestinal microsomes assessed as half life
[8] = Prodrug solubility in capmul; type: ADME
[9] = Prodrug solubility in solutol; type: ADME
[10] = Prodrug solubility in Labrasol; type: ADME
[11] = Prodrug solubility in PEG400; type: ADME
[12] = Cmax in rat plasma at 10 mg/kg, po using 10.6% PEG400, 5.4% Cremophor EL, 2.6% Labrasol, 1.4% Capmul MCM in water (80%) vehicle; type: ADME, organism-based; set-up: dose 10 mg/kg, route oral; details: plasma
Outline: (§2)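 Fasted rats were given a single 10 mg/kg oral dose, with n = 3 per dose and route. Plasma was extracted by solid-phase extraction. Analysis used HPLC with diode-array UV (200–400 nm, peak height at best S/N) or LC/MS. Calibration standards were made in blank plasma, with LOQ 7–14 ng/mL. Parameters came from noncompartmental analysis.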

[13] = AUC in rat plasma at 10 mg/kg, po using 10.6% PEG400, 5.4% Cremophor EL, 2.6% Labrasol, 1.4% Capmul MCM in water (80%) vehicle; type: ADME, organism-based; set-up: dose 10 mg/kg, route oral; details: plasma; outline: as §2
Rattus norvegicus [14] = assay: Cmax in rat plasma assessed as (E)-3-(4-(1-(2-(5-chloropyrimidin-2-yl)-3-cyclopentyl-1-methyl-1H-indole-6-carboxamido)cyclobutanecarboxamido)-2-ethoxyphenyl)acrylic acid at 10 mg/kg, po using 10.6% PEG400, 5.4% Cremophor EL, 2.6% Labrasol, 1.4% Capmul MCM in water (80%) vehicle; type: ADME, organism-based; set-up: dose 10 mg/kg, route oral; details: in vivo; outline: as §2
Rattus norvegicus [15] = assay: AUC in rat plasma assessed as (E)-3-(4-(1-(2-(5-chloropyrimidin-2-yl)-3-cyclopentyl-1-methyl-1H-indole-6-carboxamido)cyclobutanecarboxamido)-2-ethoxyphenyl)acrylic acid at 10 mg/kg, po using 10.6% PEG400, 5.4% Cremophor EL, 2.6% Labrasol, 1.4% Capmul MCM in water (80%) vehicle; type: ADME, organism-based; set-up: dose 10 mg/kg, route oral; details: in vivo; outline: as §2

SMILES	t1/2 (Liver microsome [1]) [h]	t1/2 (Liver microsome [2]) [h]	t1/2 [5] [h]	t1/2 [6] [h]	also measured
CCOc1cc(NC(=O)C2(NC(=O)c3ccc4c(C5CCCC5)c(-c5ncc(Cl)cn5)n(C)c4c3)CCC2)ccc1/C=C/C(=O)OCC(=O)OCc1ccc(Cl)cc1	11.4	5.62	–	–	–
CCOc1cc(NC(=O)C2(NC(=O)c3ccc4c(C5CCCC5)c(-c5ncc(Cl)cn5)n(C)c4c3)CCC2)ccc1/C=C/C(=O)N[C@@H](CC(=O)O)C(N)=O	–	–	> 5	0.067	–
CCOc1cc(NC(=O)C2(NC(=O)c3ccc4c(C5CCCC5)c(-c5ncc(Cl)cn5)n(C)c4c3)CCC2)ccc1/C=C/C(=O)OC(=O)C[C@H](O)C(=O)O	7.92	5.57	–	–	–
CCOc1cc(NC(=O)C2(NC(=O)c3ccc4c(C5CCCC5)c(-c5ncc(Cl)cn5)n(C)c4c3)CCC2)ccc1/C=C/C(=O)NCCO	1.48	1.63	–	–	–
CCOc1cc(NC(=O)C2(NC(=O)c3ccc4c(C5CCCC5)c(-c5ncc(Cl)cn5)n(C)c4c3)CCC2)ccc1/C=C/C(=O)N(C)CCO	2.25	1.3	–	–	–
CCOc1cc(NC(=O)C2(NC(=O)c3ccc4c(C5CCCC5)c(-c5ncc(Cl)cn5)n(C)c4c3)CCC2)ccc1/C=C/C(=O)OCC(=O)N1CCCC1	1.47	1.65	–	–	solubility [8]: < 200 mg/mL; solubility [9]: 200 mg/mL (≈ 265 mM); solubility [10]: 200 mg/mL (≈ 265 mM); solubility [11]: > 200 mg/mL
CCOc1cc(NC(=O)C2(NC(=O)c3ccc4c(C5CCCC5)c(-c5ncc(Cl)cn5)n(C)c4c3)CCC2)ccc1/C=C/C(=O)N[C@@H](CCC(=O)O)C(N)=O	–	–	0.533	4.23	–
CCOc1cc(NC(=O)C2(NC(=O)c3ccc4c(C5CCCC5)c(-c5ncc(Cl)cn5)n(C)c4c3)CCC2)ccc1/C=C/C(=O)OCOC(=O)C(C)(C)C	5.6	4.12	< 0.033	–	Cmax [12]: 40 nM; AUC [13]: 0.3 µM·h; Cmax (Rattus norvegicus [14]): 1700 nM; AUC (Rattus norvegicus [15]): 19.6 µM·h
CCOc1cc(NC(=O)C2(NC(=O)c3ccc4c(C5CCCC5)c(-c5ncc(Cl)cn5)n(C)c4c3)CCC2)ccc1/C=C/C(=O)N[C@@H](CCCNC(=N)N)C(N)=O	–	–	0.467	–	–
CCCCOC(=O)COC(=O)/C=C/c1ccc(NC(=O)C2(NC(=O)c3ccc4c(C5CCCC5)c(-c5ncc(Cl)cn5)n(C)c4c3)CCC2)cc1OCC	15.8	5.98	–	–	–

The next lines start with results.

t1/2 (Liver microsome [1]) [h]	t1/2 (Liver microsome [2]) [h]	t1/2 [5] [h]	t1/2 [6] [h]	SMILES	also measured
2.17	> 5	1.83	> 5	CCOc1cc(NC(=O)C2(NC(=O)c3ccc4c(C5CCCC5)c(-c5ncc(Cl)cn5)n(C)c4c3)CCC2)ccc1/C=C/C(=O)OCc1ccccc1	t1/2 (Plasma [3]): > 5 h; t1/2 (Plasma [4]): 2.23 h; t1/2 (Intestine): > 5 h; t1/2 [7]: > 5 h
0.233	> 5	1.75	> 5	CCOc1cc(NC(=O)C2(NC(=O)c3ccc4c(C5CCCC5)c(-c5ncc(Cl)cn5)n(C)c4c3)CCC2)ccc1/C=C/C(=O)OCC(Cl)(Cl)Cl	t1/2 (Plasma [3]): > 5 h; t1/2 (Plasma [4]): 1.3 h; t1/2 (Intestine): > 5 h; t1/2 [7]: > 5 h
16.5	> 5	–	–	CCOc1cc(NC(=O)C2(NC(=O)c3ccc4c(C5CCCC5)c(-c5ncc(Cl)cn5)n(C)c4c3)CCC2)ccc1/C=C/C(=O)OCCOc1ccccc1	–
1.73	> 5	0.417	–	CCOc1cc(NC(=O)C2(NC(=O)c3ccc4c(C5CCCC5)c(-c5ncc(Cl)cn5)n(C)c4c3)CCC2)ccc1/C=C/C(=O)OCC[N+](C)(C)C.[Br-]	–
2.08	2.1	–	–	CCOc1cc(NC(=O)C2(NC(=O)c3ccc4c(C5CCCC5)c(-c5ncc(Cl)cn5)n(C)c4c3)CCC2)ccc1/C=C/C(=O)OCC(=O)OC	–
12.7	17.88	0.883	–	CCCCCCOC(=O)/C=C/c1ccc(NC(=O)C2(NC(=O)c3ccc4c(C5CCCC5)c(-c5ncc(Cl)cn5)n(C)c4c3)CCC2)cc1OCC	Cmax [12]: 400 nM; AUC [13]: 2.2 µM·h; Cmax (Rattus norvegicus [14]): 200 nM; AUC (Rattus norvegicus [15]): 3.2 µM·h
2.45	1.6	–	–	CCOC(=O)COC(=O)/C=C/c1ccc(NC(=O)C2(NC(=O)c3ccc4c(C5CCCC5)c(-c5ncc(Cl)cn5)n(C)c4c3)CCC2)cc1OCC	–
0.35	> 5	2.23	> 5	CCCOC(=O)/C=C/c1ccc(NC(=O)C2(NC(=O)c3ccc4c(C5CCCC5)c(-c5ncc(Cl)cn5)n(C)c4c3)CCC2)cc1OCC	t1/2 (Plasma [3]): > 5 h; t1/2 (Plasma [4]): 15.2 h; t1/2 (Intestine): > 5 h; t1/2 [7]: > 5 h
3.07	> 5	0.333	> 5	CCOC(=O)/C=C/c1ccc(NC(=O)C2(NC(=O)c3ccc4c(C5CCCC5)c(-c5ncc(Cl)cn5)n(C)c4c3)CCC2)cc1OCC	t1/2 (Plasma [3]): > 5 h; t1/2 (Plasma [4]): 8.18 h; t1/2 (Intestine): > 5 h; t1/2 [7]: > 5 h
1.17	3.1	–	–	CCOc1cc(NC(=O)C2(NC(=O)c3ccc4c(C5CCCC5)c(-c5ncc(Cl)cn5)n(C)c4c3)CCC2)ccc1/C=C/C(=O)OCC(=O)O	–
0.783	0.683	–	–	CCOc1cc(NC(=O)C2(NC(=O)c3ccc4c(C5CCCC5)c(-c5ncc(Cl)cn5)n(C)c4c3)CCC2)ccc1/C=C/C(=O)OCCNN1CCCC1	solubility [8]: < 100 mg/mL; solubility [9]: < 100 mg/mL; solubility [10]: < 100 mg/mL; Cmax [12]: 40 nM; AUC [13]: 0.06 µM·h; Cmax (Rattus norvegicus [14]): 6100 nM; AUC (Rattus norvegicus [15]): 25.6 µM·h
2.2	26.15	3.03	1.63	CCOc1cc(NC(=O)C2(NC(=O)c3ccc4c(C5CCCC5)c(-c5ncc(Cl)cn5)n(C)c4c3)CCC2)ccc1/C=C/C(=O)OCC(=O)OCc1ccccc1	t1/2 (Plasma [3]): > 5 h; t1/2 (Plasma [4]): 6.6 h; t1/2 (Intestine): > 5 h; t1/2 [7]: > 5 h
1.07	0.85	–	–	CCOc1cc(NC(=O)C2(NC(=O)c3ccc4c(C5CCCC5)c(-c5ncc(Cl)cn5)n(C)c4c3)CCC2)ccc1/C=C/C(=O)OCCOCCOC	solubility [8]: < 60 mg/mL; solubility [9]: < 100 mg/mL; solubility [10]: < 30 mg/mL; Cmax [12]: 30 nM; AUC [13]: 0.1 µM·h; Cmax (Rattus norvegicus [14]): 4600 nM; AUC (Rattus norvegicus [15]): 23.1 µM·h
1.42	> 5	1.43	> 5	CCOc1cc(NC(=O)C2(NC(=O)c3ccc4c(C5CCCC5)c(-c5ncc(Cl)cn5)n(C)c4c3)CCC2)ccc1/C=C/C(=O)OCCC(C)C	t1/2 (Plasma [3]): 6.18 h; t1/2 (Plasma [4]): 18.02 h; t1/2 (Intestine): > 5 h; t1/2 [7]: > 5 h
